Measurements as given in the RNAGym collection of RNA variant scans (doi:10.1101/gad.245936.114).
This sample holds only a part of the variants without activity.

B1: tRNA (parent)
chain: CUCUCGGUAGCCAAGUUGGUUUAAGGCGCAAGACUUUAAUUUAUCACUACGAAAUCUUGAGAUCGGGCGUUCGACUCGCCCCCGGGAGAUUUUUUCCUCGAGCAA

Variants of: B1
Assay: nonsense suppression (GFP-seq) (ratio to wild type); higher = more function; SUP4oc tRNA, yeast GFP reporter sort-seq
Outline: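 To measure nonsense suppression, tRNA variants from a library carrying ~3% random mutations were integrated into the yeast genome alongside RFP and a GFP ochre reporter under galactose control. Growth took place in raffinose/galactose medium supplemented with 80 mg/L adenine, followed by sorting into GFP/RFP bins and Illumina sequencing of each bin (phred ≥30). For each variant with ≥100 reads and ≥30 cells, the bin median GFP/RFP values were weighted by its estimated cell share per bin and referenced to the unmutated parent tRNA.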

Row | Variant | nonsense suppression
1 | G61C G67A | 0.0647
2 | U63A G67A | ≤ 0.026
3 | U63A C75G U76C | 1.19
4 | A62G U63C G66A | ≤ 0.026
5 | G67A G85U | 0.0862
6 | G59A U76G C77A | ≤ 0.026
7 | A60U U63G | 0.789
8 | G61C G78U | 0.13
9 | U57C C79U | ≤ 0.026
10 | U57A | 0.0873
11 | C56U | 0.15
12 | C68U C83G | ≤ 0.026
13 | A60G C75A | 0.976
14 | U58C A60C | 0.0568
15 | G61C C75A | 1.06
16 | G61C C75G | 1.21
17 | U63C G85A | 1.06
18 | G67A U71C A89C | ≤ 0.026
19 | U63C C75U | 1.1
20 | U63C C75A | 1.04
21 | U58C G61U U63C | ≤ 0.026
22 | U63G G67A | 0.0444
23 | C68G G69A | ≤ 0.026
24 | U57A C81G A89G | ≤ 0.026

Row | Variant | nonsense suppression
25 | A60G C82A | 0.0331
26 | G61C C77G | 0.0296
27 | G61C C77U | 0.0267
28 | G61C A87U | 0.3
29 | G61C A87G | 0.247
30 | G61C A87C | 0.0361
31 | G61U C82U | 0.73
32 | G61A G65A | 0.127
33 | G61C C72G | 0.0291
34 | G59U G88A | ≤ 0.026
35 | U58G U70C | ≤ 0.026
36 | U57A G84U | 0.0408
37 | G61C G69C C79G G84C | ≤ 0.026
38 | A60C A62C A87G | ≤ 0.026
39 | G61A G66C | ≤ 0.026
40 | U63A G86U | 0.0573
41 | U57G U71A | ≤ 0.026
42 | U63A C82U | 0.178
43 | A60C A74G | 0.0424
44 | A60G A89U | 0.0291
45 | U63C C81U | 0.142
46 | A60U U76C | 1.05
47 | G59C G85A | 0.114
48 | U58C G69A | ≤ 0.026

Row | Variant | nonsense suppression
49 | U57A G66A G78C C82A | ≤ 0.026
50 | G61A C79U | 0.209
51 | G61A C79G | ≤ 0.026
52 | U57G C68G C75G | ≤ 0.026
53 | U57C U58A A62C | ≤ 0.026
54 | G67A C75G | 0.194
55 | U57A G61A | 0.0464
56 | U63G G84C | 0.0283
57 | A60G G78U | 0.0498
58 | A60G G78A | 0.0542
59 | G66C G78A | 0.0452
60 | A62U C75G | 0.201
61 | C56G U58C G66C | ≤ 0.026
62 | G67C U70G | ≤ 0.026
63 | G61C C81G | 0.248
64 | C56G G61C G88U | ≤ 0.026
65 | G59C G66U C83A A87C | ≤ 0.026
66 | C68G U70C | ≤ 0.026
67 | G61U G67A | 0.135
68 | G61U G67U | ≤ 0.026
69 | C68A C77A | ≤ 0.026
70 | A62C G67A | ≤ 0.026
71 | G61A G78U | 0.0402
72 | U63G G85A | 0.787

Row | Variant | nonsense suppression
73 | G65U G67A | ≤ 0.026
74 | A60U G67A | 0.0457
75 | A60G G84A | 0.269
76 | U63A G66U U71A A87G | ≤ 0.026
77 | U63G A89G | 0.0674
78 | U57A U63C | 0.0744
79 | G61C G85C | 0.045
80 | U63G G78A | 0.0891
81 | U63G G78U | 0.0445
82 | U63G G66U G84A | ≤ 0.026
83 | U57G U70G | ≤ 0.026
84 | U58C A89C | ≤ 0.026
85 | U57A U76A | ≤ 0.026
86 | G61A C64G | 0.0404
87 | G59A G84C | ≤ 0.026
88 | U63A G85U | 0.23
89 | U63A G85A | 1.09
90 | U58G G66U C75A | ≤ 0.026
91 | C68U U70C | 0.0321
92 | G61A C75U | 0.923
93 | G61A C75A | 0.842
94 | G61C G84U | 0.199
95 | U57A A60C | 0.0859
96 | G61A G67A G73C | ≤ 0.026

Row | Variant | nonsense suppression
97 | A60G G69A | 0.0526
98 | A60C C75U | 0.167
99 | C64U U71G | ≤ 0.026
100 | G61C C64U C68G G84A | ≤ 0.026
101 | G66A C75U | 0.368
102 | G66A C75A | 1.18
103 | G61C C79U | 0.202
104 | G66C G69C G73C G84C | ≤ 0.026
105 | G61A U76G | 0.0268
106 | G61A U76C | 0.775
107 | U57C G85A | 0.757
108 | C64G U70C G84U | ≤ 0.026
109 | C56A G69A | ≤ 0.026
110 | G61A G84C | 0.0752
111 | A60U C68U | 1.1
112 | U63G G69A | 0.116
113 | A62G C75U C83A | ≤ 0.026
114 | U63C A74G | 0.0264
115 | A60G U63A | 0.163
116 | A60U U71G | ≤ 0.026
117 | G59U A89G | ≤ 0.026
118 | U63G U71C | 0.028
119 | G61A C80U | 0.232
120 | U58C U63C | 0.144

Row | Variant | nonsense suppression
121 | U57G G85C | ≤ 0.026
122 | U63A C72U | 0.133
123 | U63C G78U | 0.0499
124 | U58A G59A U63A G69C U70G | ≤ 0.026
125 | G61A A89G | 0.0396
126 | G61A A89C | 0.0288
127 | G65U G86A | ≤ 0.026
128 | U58A A60C | 0.0508
129 | A60C A62U | 0.0785
130 | G61C G73A | 0.213
131 | A60U C81U | 0.818
132 | A62G G65C | ≤ 0.026
133 | G61A G65C G69A C80U | ≤ 0.026
134 | U57G G78A | 0.0374
135 | G61A | 0.853
136 | G61U | 1.03
137 | G61C | 1.14
138 | G61A A62C | 0.0863
139 | G61A A62U | 0.311
140 | C64G C79A | ≤ 0.026
141 | U58C G73A | 0.0472
142 | G66A C72G | ≤ 0.026
143 | G67A C80U | 0.0261
144 | A62U G84C | 0.0347

Row | Variant | nonsense suppression
145 | G61U U76C | 0.911
146 | G59U A62C A89G | ≤ 0.026
147 | G61C C68U | 0.633
148 | G69A C82G | ≤ 0.026
149 | G59C A60C U71G G78A | ≤ 0.026
150 | C56G U58C G66C U70C | ≤ 0.026
151 | A62C C64G | ≤ 0.026
152 | A62U U63C | ≤ 0.026
153 | U63C C82U | 0.449
154 | G59C U63A G66A C68U C72A | ≤ 0.026
155 | A60U G65C C81G | 0.203
156 | U57A U58C C81G | ≤ 0.026
157 | G67A A74U | 0.0276
158 | G66A G78A | 0.0402
159 | U63C G73A | 0.11
160 | U63G A87U | 0.0518
161 | U63G | 1.14
162 | U63A | 1.05
163 | U63C | 1.05
164 | G61U C75U G85A | 1.04
165 | G61A C72A | 0.0325
166 | G61A C72U | 0.0666
167 | A60G U71C | 0.0362
